Laboratory results published in ChEMBL document CHEMBL1154958, “Novel molecular hybrids of cinnamic acids and guanylhydrazones as potential antitubercular agents” (Bioorg Med Chem Lett, 2010).
Converted amounts (≈) assume the structure as drawn.

Tests used:
[1] = system: Mycobacterium tuberculosis; assay: Antituberculosis activity against Mycobacterium tuberculosis H37Rv after 7 days by resazurin microtiter assay; type: functional; details: 168 h
Procedure, shortened: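 H37Rv suspension seeded at 10⁵ cells/well in Middlebrook 7H9 broth. Compounds were serially diluted on the plate, and controls got matching DMSO. Plates were incubated at 37 °C for 7 days, then fresh 0.02% resazurin was added and plates incubated a further 48 h. MIC was the lowest concentration giving complete inhibition, read visually by colour.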

[2] = Cytotoxicity against african green monkey Vero C1008 cells assessed as cell viability at 1000 ug/ml after 72 hrs by MTT assay; type: cell-based; details: chlorocebus sabaeus, read-out: Activity
[3] = Cytotoxicity against african green monkey Vero C1008 cells assessed as cell viability at 62.5 ug/ml after 72 hrs by MTT assay; type: cell-based; details: chlorocebus sabaeus, read-out: Activity
[4] = Cytotoxicity against african green monkey Vero C1008 cells assessed as cell viability at 31.25 ug/ml after 72 hrs by MTT assay; type: cell-based; details: chlorocebus sabaeus, read-out: Activity
[5] = Cytotoxicity against african green monkey Vero C1008 cells assessed as cell viability at 2000 ug/ml after 72 hrs by MTT assay; type: cell-based; details: chlorocebus sabaeus, read-out: Activity
[6] = Cytotoxicity against african green monkey Vero C1008 cells after 72 hrs by MTT assay; type: cell-based; details: chlorocebus sabaeus
[7] = Cytotoxicity against african green monkey Vero C1008 cells assessed as cell viability at 125 ug/ml after 72 hrs by MTT assay; type: cell-based; details: chlorocebus sabaeus, read-out: Activity

Row | SMILES | MIC [1] | viability at 72 h, 1000 ug/ml [2] | viability at 72 h, 62.5 ug/ml [3] | viability at 72 h, 31.25 ug/ml [4] | viability at 72 h, 2000 ug/ml [5] | CC50 at 72 h [6] | viability at 72 h, 125 ug/ml [7]
1 | N=C(N)N/N=C/c1ccc(O)cc1 | 1120 µM (≈ 200 µg/mL) |  |  |  |  |  | 
2 | O=C(O)/C=C/c1ccccc1 [CINNAMIC ACID] | 675 µM (≈ 100 µg/mL) |  |  |  |  |  | 
3 | O=C(/C=C/c1ccccc1)Oc1ccccc1 [PHENYL CINNAMATE] | 502 µM (≈ 113 µg/mL) |  |  |  |  |  | 
4 | NNC(=O)c1ccncc1 [ISONIAZID] | 1.8 µM (≈ 0.247 µg/mL) | 31.7% | 98.5% | 99.3% | 23.1% | 5.83 mM | 95.5%
